Assay results reported in ChEMBL document CHEMBL4000211, “Discovery of novel polycyclic spiro-fused carbocyclicoxindole-based anticancer agents” (Eur J Med Chem, 2017).

Tests used:
NCI-H1299 = assay: Antiproliferative activity against human NCI-H1299 cells after 48 hrs by MTT assay; format: functional, cell-based; conditions: NCI-H1299, 48 h
How it was run: (§1)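 Cells seeded at 3×10³/well and grown 24 h, then exposed 48 h to six final concentrations, twofold steps down from 30. MTT (5 mg/mL) was added for 2–4 h at 37 °C. Supernatant was removed, formazan dissolved in DMSO, and OD read at 570 nm. Results are given as IC50, or as percent inhibition where IC50 exceeds the top concentration. At least three runs.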

A2780S [1] = assay: Antiproliferative activity against human A2780S cells at 30 uM after 48 hrs by MTT assay relative to control; format: functional; how it was run: as §1
A549 = assay: Antiproliferative activity against human A549 cells after 48 hrs by MTT assay; format: functional, cell-based; conditions: A549, 48 h; how it was run: as §1
MCF7 = assay: Antiproliferative activity against human MCF7 cells after 48 hrs by MTT assay; format: functional, cell-based; conditions: MCF7, 48 h; how it was run: as §1
NCI-H1975 = assay: Antiproliferative activity against human NCI-H1975 cells after 48 hrs by MTT assay; format: functional, cell-based; conditions: NCI-H1975, 48 h; how it was run: as §1
BGC-823 = assay: Antiproliferative activity against human BGC823 cells after 48 hrs by MTT assay; format: functional, cell-based; conditions: BGC-823, 48 h; how it was run: as §1
HCT-116 = assay: Antiproliferative activity against human HCT116 cells after 48 hrs by MTT assay; format: functional, cell-based; conditions: HCT-116, 48 h; how it was run: as §1
A2780/Taxol = assay: Antiproliferative activity against human A2780T cells at 30 uM after 48 hrs by MTT assay relative to control; format: functional; how it was run: as §1
CT26 = assay: Antiproliferative activity against mouse CT26 cells after 48 hrs by MTT assay; format: functional, cell-based; conditions: CT26, 48 h; how it was run: as §1
A2780S [2] = assay: Antiproliferative activity against human A2780S cells after 48 hrs by MTT assay; format: functional, cell-based; how it was run: as §1

Row | SMILES | IC50 (NCI-H1299) | inhibition at 30 µM (A2780S [1]) | IC50 (A549) | IC50 (MCF7) | IC50 (NCI-H1975) | IC50 (BGC-823) | IC50 (HCT-116) | inhibition at 30 µM (A2780/Taxol) | IC50 (CT26) | IC50 (A2780S [2])
1 | C[C@@H]1C(C=O)=C[C@H]2[C@@H](c3ccccc3N[C@@H]2C)[C@@]12C(=O)Nc1ccccc12 | > 30 µM | 47.2% | > 30 µM | > 30 µM | > 30 µM | > 30 µM | > 30 µM | 15.2% | > 30 µM | 
2 | C[C@@H]1C(C=O)=C[C@H]2[C@@H](c3ccccc3O[C@@H]2C)[C@@]12C(=O)Nc1ccc(F)cc12 | > 30 µM | 14.5% | > 30 µM | > 30 µM | > 30 µM | > 30 µM | > 30 µM | 4.4% | > 30 µM | 
3 | Cc1ccc2c(c1)[C@]1(C(=O)N2)[C@H](C)C(C=O)=C[C@H]2[C@H]1c1ccccc1O[C@@H]2C | > 30 µM | 12.8% | > 30 µM | > 30 µM | > 30 µM | > 30 µM | > 30 µM | 7.1% | > 30 µM | 
4 | O=CC1=C[C@@H]2COc3ccccc3[C@H]2C2(C1)C(=O)Nc1ccccc12 (some centres not stated) | > 30 µM |  | > 30 µM | > 30 µM | > 30 µM | > 30 µM | 25.8 µM | 25% | 27.1 µM | 21.6 µM
5 | COc1ccc2c(c1)O[C@H](C)[C@H]1C=C(C=O)[C@@H](C)[C@]3(C(=O)Nc4ccccc43)[C@H]21 | > 30 µM | 9.3% | > 30 µM | > 30 µM | > 30 µM | > 30 µM | > 30 µM | 3.9% | > 30 µM | 
6 | CCC[C@@H]1C(C=O)=C[C@H]2[C@@H](c3ccccc3O[C@@H]2CCC)[C@@]12C(=O)Nc1ccccc12 | > 30 µM |  | > 30 µM | > 30 µM | > 30 µM | > 30 µM | > 30 µM | 33.1% | > 30 µM | 25.7 µM
7 | C[C@@H]1C(C=O)=C[C@H]2[C@@H](c3cccc(F)c3O[C@@H]2C)[C@@]12C(=O)Nc1ccccc12 | > 30 µM | 22.2% | > 30 µM | > 30 µM | > 30 µM | > 30 µM | > 30 µM | 5.7% | > 30 µM | 
8 | C[C@@H]1C(C=O)=C[C@H]2[C@@H](c3cc(F)ccc3O[C@@H]2C)[C@@]12C(=O)Nc1ccccc12 | > 30 µM | 22.7% | > 30 µM | > 30 µM | > 30 µM | > 30 µM | > 30 µM | 2.6% | > 30 µM | 
9 | Cc1ccc2c(c1)[C@@H]1[C@H](C=C(C=O)[C@@H](C)[C@]13C(=O)Nc1ccccc13)[C@@H](C)O2 | > 30 µM | 28.2% | > 30 µM | > 30 µM | > 30 µM | > 30 µM | > 30 µM | 10.4% | > 30 µM | 
10 | C[C@@H]1C(C=O)=C[C@H]2[C@@H](c3ccccc3O[C@@H]2C)[C@@]12C(=O)Nc1cc(Cl)ccc12 | > 30 µM |  | > 30 µM | > 30 µM | > 30 µM | > 30 µM | > 30 µM | 13.1% | > 30 µM | 19.7 µM
11 | C[C@@H]1C(C=O)=C[C@H]2[C@@H](c3ccccc3O[C@@H]2C)[C@@]12C(=O)N(c1ccccc1)c1ccccc12 | 30 µM |  | > 30 µM | > 30 µM | > 30 µM | 25.7 µM | > 30 µM | 40.6% | > 30 µM | 18.9 µM
12 | C[C@@H]1C(C=O)=C[C@H]2[C@@H](c3cc(Cl)ccc3O[C@@H]2C)[C@@]12C(=O)Nc1ccccc12 | > 30 µM | 16.5% | > 30 µM | > 30 µM | > 30 µM | > 30 µM | > 30 µM | 5.8% | > 30 µM | 
13 | C[C@@H]1C(C=O)=C[C@H]2[C@@H](c3ccccc3OC2(C)C)[C@@]12C(=O)Nc1ccccc12 | > 30 µM | 14.4% | > 30 µM | > 30 µM | > 30 µM | > 30 µM | > 30 µM | 3.8% | > 30 µM | 
14 | C[C@@H]1C(C=O)=C[C@H]2[C@@H](c3cc([N+](=O)[O-])ccc3O[C@@H]2C)[C@@]12C(=O)Nc1ccccc12 | > 30 µM | 25.2% | > 30 µM | > 30 µM | > 30 µM | > 30 µM | > 30 µM | 0.2% | > 30 µM | 
15 | C[C@@H]1C(C=O)=C[C@H]2[C@@H](c3ccccc3O[C@@H]2C)[C@@]12C(=O)Nc1ccccc12 | > 30 µM | 23.5% | > 30 µM | > 30 µM | > 30 µM | > 30 µM | > 30 µM | 17.3% | > 30 µM | 
16 | C[C@@H]1C(C=O)=C[C@H]2[C@@H](c3ccccc3O[C@@H]2C)[C@@]12C(=O)N(C)c1ccccc12 | > 30 µM | 26.3% | > 30 µM | > 30 µM | > 30 µM | > 30 µM | > 30 µM | 4.5% | > 30 µM | 
17 | C[C@@H]1C(C=O)=C[C@H]2[C@@H](c3cc(Br)ccc3O[C@@H]2C)[C@@]12C(=O)Nc1ccccc12 | > 30 µM | 35.9% | > 30 µM | > 30 µM | > 30 µM | > 30 µM | > 30 µM | 2.3% | > 30 µM | 
18 | CC[C@@H]1C(C=O)=C[C@H]2[C@@H](c3ccccc3O[C@@H]2CC)[C@@]12C(=O)Nc1ccccc12 | > 30 µM | 34.1% | > 30 µM | > 30 µM | > 30 µM | > 30 µM | > 30 µM | 9% | > 30 µM | 
